# High-throughput results: PubChem, several laboratories
# ABCB6 inh 2 = ABCB6 transporter inhibitors, primary screen, K562-ABCB6 cells, flow cytometry, MLPCN library; ATP-binding cassette sub-family B member 6 (Homo sapiens), Q9NP58; K562-ABCB6 porphyrin accumulation, 1 h; stronger effect = lower value; fluorescence ratio to DMSO, % at 10 µM; actives 0.19% (n = 360,000);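 active = fluorescence ratio to DMSO below 75%, the collection mean minus 3 SD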;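 note: signal is porphyrin accumulated inside mitochondria; lower ratio means ABCB6 inhibition with less porphyrin fluorescence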
# AHR activator = AHR activators, primary screen, cell-based, luminescence, luciferase reporter, human; AID 2796, 2010; Aryl hydrocarbon receptor (Homo sapiens), P35869; actives 2.5% (n = 320,000); AHR-responsive luciferase reporter cells; activation, % at 5 µM; in the data active = activation above about 47%
# Target sequence (P35869 whole entry, looked up): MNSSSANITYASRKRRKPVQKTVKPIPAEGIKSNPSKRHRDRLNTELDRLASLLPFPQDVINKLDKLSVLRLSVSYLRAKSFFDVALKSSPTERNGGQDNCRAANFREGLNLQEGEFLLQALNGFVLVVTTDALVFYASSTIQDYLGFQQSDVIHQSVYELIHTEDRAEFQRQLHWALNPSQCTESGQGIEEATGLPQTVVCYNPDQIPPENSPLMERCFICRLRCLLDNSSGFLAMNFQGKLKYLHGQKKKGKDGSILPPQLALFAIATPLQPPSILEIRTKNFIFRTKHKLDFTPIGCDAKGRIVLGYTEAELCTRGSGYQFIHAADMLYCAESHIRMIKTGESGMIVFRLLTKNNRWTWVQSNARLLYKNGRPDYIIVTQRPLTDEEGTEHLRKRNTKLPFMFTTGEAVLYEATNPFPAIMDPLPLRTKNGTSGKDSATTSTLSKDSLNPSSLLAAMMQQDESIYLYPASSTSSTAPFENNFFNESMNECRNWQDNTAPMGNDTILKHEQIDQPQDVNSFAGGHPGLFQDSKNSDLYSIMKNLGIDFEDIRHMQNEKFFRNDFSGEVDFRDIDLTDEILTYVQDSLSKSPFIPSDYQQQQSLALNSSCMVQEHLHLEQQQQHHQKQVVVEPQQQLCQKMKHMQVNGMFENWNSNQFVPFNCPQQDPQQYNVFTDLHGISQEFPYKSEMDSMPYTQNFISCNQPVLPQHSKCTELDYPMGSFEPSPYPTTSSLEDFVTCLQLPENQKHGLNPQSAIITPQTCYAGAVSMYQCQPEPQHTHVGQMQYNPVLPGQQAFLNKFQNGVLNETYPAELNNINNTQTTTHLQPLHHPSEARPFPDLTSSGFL
# STAT3 act-1 = IL-6 driven STAT3 reporter potentiators, primary screen, U3A cells, luciferase, luminescence, MLSCN library. IL-6 STAT3-luciferase reporter; 100% = signal with IL-6 EC80 alone. activation (% of control), % at 5.6 µM. actives 0.91% (n = 190,000). AID 871, 2007;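 active = activation above the screen-wide mean of compound activation plus 3 SD, cut at about 130% in these data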
#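 Material: STAT3-luciferase reporter U3A cells; Probe or stimulus: IL-6 (33 ng/mL); Incubation: compound pre-incubation 1 h before IL-6, then 6 h stimulation at 37 °C; Technique: luminescence from STAT3-driven luciferase reporter; Evaluation: % activation versus median of IL-6-stimulated wells; Controls: IL-6-only high control.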
# FXN GAA850 act = FXN promoter activators, primary screen, cell-based, luciferase luminescence, HEK293 lucGAA850; HEK293 lucGAA850 FXN promoter luciferase reporter, 24 h; percent of 10 µM SAHA response; activation, % at 6 µM; actives 0.56% (n = 360,000);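 active = activation above the average of all compounds screened plus 3 SD, cutoff fixed separately per campaign, cut at about 7.5% in these data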
# STAT3 act-2 = STAT3 reporter potentiators, retest of hits, confirmation, U3A cells, luciferase, luminescence; shares compounds with STAT3 act-1; IL-6 potentiation; U3A cells lack STAT1; 100 means same as IL-6 alone; potentiation (% of control), % at 5.7 µM; actives 64% (n = 1,200);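 active = percent activation of the STAT3 luciferase reporter above a set limit taken from the earlier primary screen, cut at about 130% in these data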
# NFkB act 2 = NF-kB reporter activators in human cells, counter-screen for STAT3 activator project; AID 1309, 2008; shares compounds with STAT3 act-1; NF-kappaB reporter activation; actives 11% (n = 1,200); activation (% of control), % at 5.7 µM; in the data active = activation above about 120%;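 note: reporter induced by TNF-alpha stimulation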
# STAT1 act STAT3c = STAT1 reporter activators, IFN-gamma induced, counter-screen for STAT3 activator project, cell-based, NIH 3T3, luciferase luminescence; activation (% of control), % at 5.7 µM; actives 13% (n = 1,200); shares compounds with STAT3 act-1; NIH 3T3 STAT1-luciferase reporter; AID 1318, 2008;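 active = activation above the solvent-only control well mean plus 3 SD, set per screening run, cut at about 120% in these data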
# Hits are given with their value; . = inactive; / = not tested or not shown. A selection: hits, their analogues and other compounds. The true share with any hit is near 3.3%.
SMILES,ABCB6 inh 2,AHR activator,STAT3 act-1,FXN GAA850 act,STAT3 act-2,NFkB act 2,STAT1 act STAT3c
CC(C)CCC1CC(CSC(=N)N)OC1=O (stereo not drawn),.,.,.,.,/,/,/
Cn1nccc1NS(=O)(=O)c1ccc(NC(=O)C(F)(F)F)cc1,.,.,/,.,/,/,/
O=C(COc1ccc2ccc(=O)oc2c1)NCCCN1CCCC1=O,.,.,/,.,/,/,/
CC(C)(C)S(=O)(=O)c1cnc2c(-c3ccc(Cl)cc3)cnn2c1N,.,.,.,.,/,/,/
O=C1Nc2ccccc2N=C(c2ccccc2)C1N(C(=O)c1ccnc2ccccc12)c1ccccc1 (stereo not drawn),.,/,/,/,/,/,/
Cn1c(=O)c(-c2ccccc2)nc2ccccc21,.,55,141,.,.,.,.
O=C(COC(=O)/C=C/c1ccccc1[N+](=O)[O-])NC1CCS(=O)(=O)C1 (stereo not drawn),.,.,140,.,187,.,126
O=c1c2ccccc2[nH]c(=S)n1-c1cccc(S(=O)(=O)N2CCCC2)c1,.,.,.,.,/,/,/
COc1ccc(C)c2sc(=NC(=O)c3ccccc3)n(C)c12,.,.,136,.,139,148,182
CCOC(=O)c1c(NCCN(C)C)c2ccccc2[nH]c1=O,.,.,/,.,/,/,/
O=C(Nc1cccc2cccnc12)c1cccc2ccccc12,.,.,.,.,/,/,/
CC1CCN(C(=O)Cn2c(=O)n(CCc3ccccc3)c(=O)c3ccccc32)CC1,.,.,140,.,138,.,.
CCOC(=O)c1cnn(-c2ncnc3sc(CC)cc23)c1N,.,.,144,.,147,.,.
CCOCC(=O)N1CCc2ccccc21,.,.,151,.,139,.,.
N#CC1=C2N=C(N)c3ccccc3N2C2=C(C(=O)CCC2)C1c1ccc(Cl)cc1 (stereo not drawn),.,.,183,.,149,.,.
CC(C(=O)N1CCc2ccccc21)N1CCc2ccccc2C1 (stereo not drawn),.,.,146,.,.,.,.
COC(=O)c1cc(OC)c(OC)cc1NC(=S)N1CCOCC1,.,/,/,.,/,/,/
O=C(c1ccc2nc(Cc3cccc(Cl)c3)oc2c1)N1CCOCC1,.,.,/,.,/,/,/
Cc1nc2nc(-c3ccc(Cl)cc3)nn2c(C)c1Cl,/,53,167,/,164,.,124
COc1cc(C(=O)O)nc2ccc([N+](=O)[O-])cc12,.,.,.,.,/,/,/
O=C(CN1CCN(S(=O)(=O)c2ccccc2F)CC1)NC1CCCC1,.,.,.,.,/,/,/
Cc1ccc(-n2c(SCC(=O)Nc3ccc4cn[nH]c4c3)nnc2-c2ccco2)cc1,.,.,149,.,143,.,.
COC(=O)C1=C(NC(=O)c2ccc(Br)cc2)CCS1,.,.,146,.,133,.,.
O=C1C(=C(c2ccccc2)c2ccccc2)Nc2ccccc21,.,.,147,.,139,.,.
N#Cc1cccc(Cn2nnc(-c3ccccc3)n2)c1,.,.,.,.,/,/,/
SMILES,ABCB6 inh 2,AHR activator,STAT3 act-1,FXN GAA850 act,STAT3 act-2,NFkB act 2,STAT1 act STAT3c
CCc1ccc(NC(=O)c2cnc3scc(C)n3c2=O)cc1,.,63,154,.,165,.,138
Cc1cc2ccccn2c1C(=O)Nc1ccc(Cl)cc1,.,.,156,.,166,.,.
O=C1/C(=C\c2ccco2)SC(=S)N1Cc1ccccc1,.,.,168,.,157,.,.
CCN1CCN(CCCNC(=O)C2CCCN(c3nnc(-n4cccc4)s3)C2)CC1 (stereo not drawn),.,.,.,.,/,/,/
Nc1c(C(=O)c2ccco2)oc2ccccc12,/,.,.,/,/,/,/
Cc1c(/C=N\NC(=O)C2COc3ccccc3O2)c2ccccc2n1C (stereo not drawn),.,51,139,.,.,.,.
Oc1ccc(Cl)cc1-c1cc(-c2ccccc2)n[nH]1,.,66,148,.,142,.,125
Cc1c(-c2ccc(O)cc2)nc2nc(-c3ccccc3)c(-c3ccccc3)nn12,/,.,/,/,/,/,/
CCN1CCCC1CNC(=O)c1cc2c(-c3ccc(Cl)cc3)nn(C)c2s1 (stereo not drawn),.,59,170,.,156,.,.
O=C(NC1CCCCC1)C(c1ccccc1F)N(C(=O)c1csnn1)C1CCCC1 (stereo not drawn),.,.,/,.,/,/,/
O=C(CSc1nnc(Cc2ccccc2)o1)Nc1ccccc1,.,.,.,.,/,/,/
c1cc(Nc2cccc3nccnc23)c2nccnc2c1,.,.,.,.,/,/,/
CC(=O)N1N=C(c2ccccc2O)OC1(C)CC(=O)Nc1ccccc1 (stereo not drawn),.,.,139,.,140,.,.
Cc1ccc(-n2c(=S)[nH]c3sc4c(c3c2=O)CCC4)cc1,.,.,137,.,.,.,.
c1ccc(-c2ccccc2OCCOCCN2CCc3ccccc3C2)cc1,.,.,138,.,.,.,.
CC(C)NC(=O)c1cc2c(-c3ccc(Cl)cc3)nn(C)c2s1,.,59,158,.,150,.,.
COc1ccc2cc(CCN3C(=O)c4ccccc4C3=O)c(=O)[nH]c2c1,.,.,.,.,/,/,/
COc1ccc(C(=O)N2CCC2(C)C(=O)NC(C)C)cc1OC (stereo not drawn),.,/,/,.,/,/,/
Cc1c(C(=O)NCc2cccnc2)oc2ccc(S(=O)(=O)N3CC(C)CC(C)C3)cc12 (stereo not drawn),.,.,136,.,160,.,.
CC(=O)N1N=C(c2ccc(C)cc2)CC1c1ccco1 (stereo not drawn),.,.,.,.,/,/,/
Cn1c2nc(=O)n(-c3ccccc3)c(=O)c-2nc2c1CCCC2,.,/,/,.,/,/,/
COc1ccc(NC2=C3CC(C)CC=C3N(c3ccc(OC)cc3)C2=O)cc1 (stereo not drawn),.,.,.,.,/,/,/
CCOC(=O)c1[nH]c(C)c(C(=O)Nc2ccc(Cl)cc2)c1C,.,.,.,.,/,/,/
COCCCNC(=O)c1cc2c(-c3ccc(Cl)cc3)nn(C)c2s1,.,64,151,.,143,.,.
Cn1c(CNc2ccccc2O)nc2ccccc21,.,76,159,.,179,.,.
Cc1ccc(NC(=O)c2cccc(Cl)c2)nc1,.,.,.,.,/,/,/
